Measurements from ChEMBL document CHEMBL3352649, “2,2'-Dihydroxybenzophenones and their carbonyl N-analogues as inhibitor scaffolds for MDR-involved human glutathione transferase isoenzyme A1-1” (Bioorg Med Chem, 2014).

How the values were obtained:
[1] = target: T1, Glutathione S-transferase A1 (Homo sapiens, UniProt P08263); experiment: Inhibition of human GSTA1 activity assessed as conjugation between CDNB and GSH
T1 sequence (P08263 whole entry): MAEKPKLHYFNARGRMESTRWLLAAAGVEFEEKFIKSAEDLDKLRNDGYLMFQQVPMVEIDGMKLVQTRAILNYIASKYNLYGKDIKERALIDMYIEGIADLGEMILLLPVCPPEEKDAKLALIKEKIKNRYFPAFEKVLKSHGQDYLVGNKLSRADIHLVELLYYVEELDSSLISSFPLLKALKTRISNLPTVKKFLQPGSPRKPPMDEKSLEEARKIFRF

[2] = target: T2, Glutathione S-transferase A1 (Homo sapiens) (UniProt P08263); experiment: Inhibition of human GSTA1 activity assessed as conjugation between CDNB and GSH at 25 uM
T2 sequence (whole entry): T1 sequence (P08263 whole entry)
Summary of the method: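 1 mL of 100 mM potassium phosphate pH 6.5, 0.75 µmol GSH, 25 nmol compound (from 5 mM DMSO stock), enzyme; 1 min at 25 °C, then 0.3 µmol CDNB. Read at 340 nm. Remaining activity is relative to a 5 µL DMSO replacement, mean of three assays.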

[3] = target: T1, Glutathione S-transferase A1; experiment: Mixed-type inhibition of human GSTA1 activity by double reciprocal Lineweaver-Burk graph

Structure (SMILES)	IC50 [1]	inhibition [2]	Ki [3]
O=C(c1ccccc1O)c1cc(Br)ccc1O	240 nM	87.7%	360 nM
O=C(c1ccccc1O)c1ccccc1O	–	0%	–
